Data from article PMC4104214 (Nuclear medicine and biology, 2014).

Assays:
MAGL [1] = molecular target: T1, MAGL (Mus musculus, UniProt O35678); assay: Ex vivo whole brain uptake and pharmacological blocking in mice; parameters: species or system mouse (male C57BL/6); conditions: for whole brain uptake: conscious mice, iv tail vein, 2 and 40 min post injection
T1 sequence (O35678 1-303): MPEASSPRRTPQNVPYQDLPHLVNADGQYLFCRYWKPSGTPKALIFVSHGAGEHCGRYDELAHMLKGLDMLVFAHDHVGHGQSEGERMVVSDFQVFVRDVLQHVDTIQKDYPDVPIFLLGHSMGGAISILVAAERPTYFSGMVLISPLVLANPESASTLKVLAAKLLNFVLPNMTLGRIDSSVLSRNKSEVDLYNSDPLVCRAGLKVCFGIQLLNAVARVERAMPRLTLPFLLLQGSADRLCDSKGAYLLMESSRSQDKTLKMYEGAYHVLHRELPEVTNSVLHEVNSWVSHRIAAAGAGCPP
Procedure, shortened: (§1)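 They were killed at 2 and 40 min. The blocking group got matching unlabeled inhibitor (2.0 mg/kg ip, 5% DMSO/5% Tween80 saline) 30 min before and was killed at 40 min. Trunk blood and whole brain were weighed and gamma-counted, decay-corrected to injection. Results given as SUV, mean ± SD, Student t-test.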

MAGL [2] = assay: Ex vivo blood radioactivity retention and pharmacological blocking in mice; parameters: species or system mouse (male C57BL/6)
Procedure, shortened: as §1

hFAAH = conditions: read-out: hFAAH IC50; human enzyme; cited from earlier work
MAGL [3] = molecular target: T2, MAGL (Rattus norvegicus, UniProt Q8R431); assay: Ex vivo brain uptake and pharmacological blocking in rats; parameters: species or system rat (male Sprague-Dawley)
T2 sequence (Q8R431 1-303): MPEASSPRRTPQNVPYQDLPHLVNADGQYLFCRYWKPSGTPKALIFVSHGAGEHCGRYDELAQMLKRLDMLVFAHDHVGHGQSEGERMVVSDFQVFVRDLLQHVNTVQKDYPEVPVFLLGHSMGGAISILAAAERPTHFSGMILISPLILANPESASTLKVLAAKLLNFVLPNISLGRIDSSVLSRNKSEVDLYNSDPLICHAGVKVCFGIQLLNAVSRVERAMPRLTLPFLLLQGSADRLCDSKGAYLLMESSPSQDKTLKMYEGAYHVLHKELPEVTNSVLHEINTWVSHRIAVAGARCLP
Procedure, shortened: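 Restrained conscious male Sprague-Dawley rats (330–370 g, n = 4/group) received 28–34 MBq of tracer (208 GBq/μmol) in 0.3 mL 5% Tween80 buffered saline via warm-water-dilated tail vein. They were decapitated at 2 and 40 min. The blocking group was pretreated with unlabeled inhibitor (2 mg/kg ip, 5% DMSO/5% Tween80 saline) and killed at 40 min. Cortex, cerebellum, hypothalamus and rest of brain were weighed and gamma-counted, decay-corrected against dose standards. Injected dose was corrected for tail residue.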

hMAGL = conditions: read-out: hMAGL IC50; human enzyme; cited from earlier work

| SMILES | whole brain uptake (MAGL [1]) | IC50 (hFAAH) [nM] | IC50 (hMAGL) [nM] | further results |
| --- | --- | --- | --- | --- |
| O=[11C](N1CCC(C(c2ccc3c(c2)OCO3)c2ccc3c(c2)OCO3)CC1)n1cncn1 [[^11C]18] | 0.65–0.82 SUV |  |  | reduction of brain retention in blocked group (MAGL [1]; mice, unlabeled inhibitor 2 mg/kg ip 30 min before radiotracer, 40 min post injection, p < 0.05): 42%; specific to non-specific binding ratio (MAGL [1]; mouse brain, estimated from 42% reduction in blocked group): 0.71; retention in blood (MAGL [2]; iv tail vein, 2 and 40 min post injection): 1.1–1.5 SUV; reduction of blood binding upon pharmacological blockade (MAGL [2]; unlabeled inhibitor 2 mg/kg ip 30 min before radiotracer, 40 min post injection): 71% |
| O=C(N1CCN(C(c2ccccc2)c2ccccc2)CC1)n1nnc2ccccc21 [compound 12] |  | 562 |  |  |
| O=[11C](OC(C(F)(F)F)C(F)(F)F)N1CCC(C(O)(c2ccc3c(c2)OCO3)c2ccc3c(c2)OCO3)CC1 [[^11C]7] | 0.34–0.67 SUV |  |  | brain radioactivity uptake (MAGL [3]; conscious rats, iv tail vein, 2 and 40 min post injection, brain regions): 0.44–0.71 SUV; blocking of brain uptake by pretreatment with unlabeled inhibitor (MAGL [3]; rats, unlabeled 7 2 mg/kg ip before radiotracer, 40 min post injection): not blocked by pretreatment with unlabeled 7; attenuation of brain uptake by pretreatment with unlabeled compound (MAGL [1]; mice, unlabeled inhibitor 2 mg/kg ip 30 min before radiotracer, 40 min post injection): not significantly attenuated |
| O=C(N1CCC(C(c2ccc3c(c2)OCO3)c2ccc3c(c2)OCO3)CC1)n1cncn1 [compound 18] |  | 4800 | 0.36 |  |
| O=C(OC(C(F)(F)F)C(F)(F)F)N1CCC(C(O)(c2ccc3c(c2)OCO3)c2ccc3c(c2)OCO3)CC1 [compound 7] |  | > 50000 | 5.9 |  |
